In ChEMBL document CHEMBL3102789, “Synthesis and biological evaluation of novel oxadiazole derivatives: a new class of thymidine phosphorylase inhibitors as potential anti-tumor agents” (Bioorg Med Chem, 2014):

Assays:
[1] = target: Thymidine phosphorylase (Escherichia coli K-12, UniProt P07650); assay: Inhibition of Escherichia coli thymidine phosphorylase using […] as substrate after 10 mins by spectrophotometric analysis
In short: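 Commercial E. coli TP in potassium phosphate buffer, pH 7.4, with […] substrate (1.5 mM stock). Test material incubated with the reaction mix for 10 min at 25 °C. Absorbance at 290 nm then read continuously at 10, 20 and 30 min. Substrate-free blanks were subtracted. Run in triplicate; IC50 given as mean ± SEM of three independent experiments.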

[2] = target: Thymidine phosphorylase (Escherichia coli K-12) (UniProt P07650); assay: Ratio of 7-deazaxanthine IC50 to compound IC50 for Escherichia coli thymidine phosphorylase using […] as substrate after 10 mins by spectrophotometric analysis
Sequence of Thymidine phosphorylase (Escherichia coli K-12) (P07650 whole entry, looked up): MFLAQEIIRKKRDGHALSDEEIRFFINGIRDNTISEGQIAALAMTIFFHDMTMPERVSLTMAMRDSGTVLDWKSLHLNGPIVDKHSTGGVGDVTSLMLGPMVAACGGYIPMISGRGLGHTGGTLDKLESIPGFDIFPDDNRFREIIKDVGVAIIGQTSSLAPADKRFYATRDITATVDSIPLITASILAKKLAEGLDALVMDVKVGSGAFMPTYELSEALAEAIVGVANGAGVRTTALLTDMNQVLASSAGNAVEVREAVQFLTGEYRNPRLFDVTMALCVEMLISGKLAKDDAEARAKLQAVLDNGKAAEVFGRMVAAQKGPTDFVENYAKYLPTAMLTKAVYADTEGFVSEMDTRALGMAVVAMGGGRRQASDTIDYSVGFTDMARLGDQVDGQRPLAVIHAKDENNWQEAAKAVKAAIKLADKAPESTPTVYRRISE

Sequence of Thymidine phosphorylase (P07650 whole entry): as the sequence (P07650 whole entry, looked up) above

| Structure (SMILES) | IC50 [1] [µM] | Ratio IC50 [2] |
| --- | --- | --- |
| COc1ccccc1NCn1nc(-c2ccccc2)oc1=S | 87.2 |  |
| COc1cccc(NCn2nc(-c3ccccc3)oc2=S)c1 | 40.6 |  |
| COc1ccccc1NCn1nc(-c2ccccc2Br)oc1=S | 17.6 |  |
| COc1cc(-c2nn(CNCCc3ccccc3)c(=S)o2)cc(OC)c1OC | 69.3 |  |
| S=c1oc(-c2ccccc2Br)nn1CNc1ccc(Br)cc1 | 26.3 |  |
| S=c1oc(-c2ccccc2)nn1CNc1ccccc1Cl | 118 |  |
| S=c1oc(-c2ccc(Cl)cc2)nn1CNc1ccccc1Cl | 46.4 |  |
| COc1cc(-c2nn(CNc3ccccc3C)c(=S)o2)cc(OC)c1OC | 117 |  |
| Oc1ccccc1-c1nn(CNc2ccccc2Cl)c(=S)o1 | 130 |  |
| S=c1oc(-c2ccccc2Br)nn1CNc1ccccc1Cl | 21.8 |  |

Further lines, results first:

| IC50 [1] [µM] | Ratio IC50 [2] | Structure (SMILES) |
| --- | --- | --- |
| 58.2 |  | Cc1ccccc1NCn1nc(-c2ccc(Cl)cc2)oc1=S |
| 54.7 |  | Cc1ccc(NCn2nc(-c3ccc(C)cc3)oc2=S)cc1 |
| 83.2 |  | Cc1ccc(-c2nn(CNc3ccc(C)c(C)c3)c(=S)o2)cc1 |
| 88.7 |  | COc1ccccc1NCn1nc(-c2ccc(Cl)cc2)oc1=S |
| 134 |  | Cc1ccc(-c2nn(CNc3ccc(Cl)c(Cl)c3)c(=S)o2)cc1 |
| 14.4 | 2.5 | COc1ccc([N+](=O)[O-])cc1NCn1nc(-c2ccc(C)cc2)oc1=S |
| 23.7 |  | Cc1ccc(-c2nn(CNc3cccc(C)c3C)c(=S)o2)cc1 |
| 173 |  | S=c1oc(-c2ccc(Cl)cc2)nn1CNc1ccc(Br)cc1 |
| 104 |  | Cc1ccc(-c2nn(CNc3ccccc3)c(=S)o2)cc1 |
| 40.6 |  | Cc1ccc(NCn2nc(-c3ccccc3)oc2=S)cc1C |
| 84.4 |  | COc1cccc(NCn2nc(-c3ccc(C)cc3)oc2=S)c1 |
